Source: ChEMBL document CHEMBL1131381, “Design and synthesis of potent, selective inhibitors of endothelin-converting enzyme” (J Med Chem, 1998)

What was measured:
Neprilysin = Neprilysin (Homo sapiens, UniProt P08473); assay: Inhibitory activity against neutral endopeptidase (NEP).
[1] = Ratio of inhibitory activities against endothelin converting enzyme-1(ECE-1) and neutral endopeptidase (NEP).
[2] = target: T1, Endothelin-converting enzyme 1 (Homo sapiens, UniProt P42892); assay: Inhibitory activity was assessed on CHO cells expressing recombinant human Endothelin-converting enzyme 1 (ECE-1).; assay type: cell-based
T1 sequence (P42892 whole entry): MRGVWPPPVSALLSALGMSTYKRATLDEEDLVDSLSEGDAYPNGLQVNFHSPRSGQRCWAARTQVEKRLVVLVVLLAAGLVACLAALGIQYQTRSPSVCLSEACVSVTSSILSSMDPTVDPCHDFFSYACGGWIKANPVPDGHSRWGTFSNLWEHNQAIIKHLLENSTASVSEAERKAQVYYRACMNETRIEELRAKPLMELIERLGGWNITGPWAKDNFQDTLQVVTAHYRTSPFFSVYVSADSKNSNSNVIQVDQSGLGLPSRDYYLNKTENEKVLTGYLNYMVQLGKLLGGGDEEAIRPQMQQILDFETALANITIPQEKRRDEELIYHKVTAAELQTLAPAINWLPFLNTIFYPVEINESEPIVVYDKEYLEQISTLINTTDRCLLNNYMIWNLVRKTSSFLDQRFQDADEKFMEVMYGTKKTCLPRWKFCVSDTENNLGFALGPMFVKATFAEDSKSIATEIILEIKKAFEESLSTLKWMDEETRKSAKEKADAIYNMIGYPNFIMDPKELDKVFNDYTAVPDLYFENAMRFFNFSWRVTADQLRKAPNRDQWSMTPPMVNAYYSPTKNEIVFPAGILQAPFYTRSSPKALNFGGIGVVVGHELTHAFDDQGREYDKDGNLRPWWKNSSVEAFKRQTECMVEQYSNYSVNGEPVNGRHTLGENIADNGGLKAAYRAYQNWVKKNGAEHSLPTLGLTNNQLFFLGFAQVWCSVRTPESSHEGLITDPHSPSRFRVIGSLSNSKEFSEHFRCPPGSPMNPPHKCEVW
In short: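 Membrane preparation (10 µg protein) from CHO cells expressing human ECE-1 was preincubated with compound for 20 min at room temperature in 50 mM Tes pH 7.0 with 0.005% Triton X-100. Human big ET-1 was added to a final 0.2 µM for 2 h at 37 °C. ET-1 formed was measured by [¹²⁵I]ET-1 radioimmunoassay.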

[3] = target: T2, Endothelin-converting enzyme 1 (Homo sapiens) (UniProt P42892); assay: Inhibitory activity (1 uM) was assessed on CHO cells expressing in recombinant human Endothelin-converting enzyme 1 (ECE-1); assay type: cell-based
T2 sequence (whole entry): T1 sequence (P42892 whole entry)

[4] = target: T3, Neprilysin (Rattus norvegicus) (UniProt P07861); assay: Inhibitory activity (10 uM) against rat neutral endopeptidase (NEP)
T3 sequence (whole entry): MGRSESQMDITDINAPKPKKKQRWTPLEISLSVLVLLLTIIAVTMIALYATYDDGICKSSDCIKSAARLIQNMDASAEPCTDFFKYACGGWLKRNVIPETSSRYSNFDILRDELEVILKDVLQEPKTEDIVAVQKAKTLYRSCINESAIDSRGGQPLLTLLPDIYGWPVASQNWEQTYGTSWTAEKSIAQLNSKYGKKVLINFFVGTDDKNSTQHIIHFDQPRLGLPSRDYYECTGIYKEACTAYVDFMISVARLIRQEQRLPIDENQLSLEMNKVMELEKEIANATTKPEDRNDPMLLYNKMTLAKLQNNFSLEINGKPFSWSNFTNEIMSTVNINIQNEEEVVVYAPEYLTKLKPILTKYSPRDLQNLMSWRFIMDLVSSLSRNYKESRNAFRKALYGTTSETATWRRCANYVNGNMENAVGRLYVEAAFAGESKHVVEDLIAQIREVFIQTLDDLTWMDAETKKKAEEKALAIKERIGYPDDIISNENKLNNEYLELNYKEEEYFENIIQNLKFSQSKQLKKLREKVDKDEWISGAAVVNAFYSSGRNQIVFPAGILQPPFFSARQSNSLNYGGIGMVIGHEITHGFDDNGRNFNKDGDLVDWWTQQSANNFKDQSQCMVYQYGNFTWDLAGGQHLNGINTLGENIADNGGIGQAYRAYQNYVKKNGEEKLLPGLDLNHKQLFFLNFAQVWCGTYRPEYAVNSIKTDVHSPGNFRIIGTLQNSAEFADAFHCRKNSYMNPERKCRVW

[5] = target: T2, Endothelin-converting enzyme 1 (Homo sapiens); assay: Inhibitory activity (1 uM) was assessed on CHO cells expressing in recombinant human Endothelin-converting enzyme 1 (ECE-1)

Sequence of Neprilysin (P08473 whole entry): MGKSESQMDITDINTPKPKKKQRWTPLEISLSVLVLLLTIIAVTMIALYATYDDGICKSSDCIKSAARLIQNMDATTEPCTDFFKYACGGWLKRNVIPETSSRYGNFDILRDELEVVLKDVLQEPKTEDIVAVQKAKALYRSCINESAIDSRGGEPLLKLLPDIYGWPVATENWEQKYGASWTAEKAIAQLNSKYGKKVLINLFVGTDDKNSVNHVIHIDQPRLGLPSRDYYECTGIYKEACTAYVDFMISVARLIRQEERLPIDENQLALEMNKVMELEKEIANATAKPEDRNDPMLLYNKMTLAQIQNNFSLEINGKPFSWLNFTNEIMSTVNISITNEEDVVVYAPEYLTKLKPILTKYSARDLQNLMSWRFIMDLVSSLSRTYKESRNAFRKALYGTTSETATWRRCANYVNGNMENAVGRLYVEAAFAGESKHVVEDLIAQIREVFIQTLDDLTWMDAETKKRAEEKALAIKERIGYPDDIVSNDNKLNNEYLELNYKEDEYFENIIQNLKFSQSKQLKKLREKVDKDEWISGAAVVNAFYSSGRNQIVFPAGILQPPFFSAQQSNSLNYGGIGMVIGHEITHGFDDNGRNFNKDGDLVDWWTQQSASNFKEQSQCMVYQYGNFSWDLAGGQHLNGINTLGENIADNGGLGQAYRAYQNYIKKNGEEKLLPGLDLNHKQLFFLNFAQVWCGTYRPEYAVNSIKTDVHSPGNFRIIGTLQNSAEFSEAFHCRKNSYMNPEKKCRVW

SMILES | IC50 (Neprilysin) | Selectivity [1] | IC50 [2] | inhibition [3] | inhibition [4] | inhibition [5]
O=P(O)(O)CN[C@@H](CC#Cc1ccccc1)c1nn[nH]n1 | 170 nM | 0.3 | 590 nM |  |  | 
CC(C)C[C@H](NC(=O)[C@H](CC#Cc1ccccc1)NCP(=O)(O)O)C(=O)O | 948 nM | 1.9 | 510 nM |  |  | 
O=P(O)(O)C(CCc1cccc2ccccc12)N[C@@H](Cc1ccc(-c2ccccc2)cc1)c1nnn[nH]1 (some centres not stated) | 5 nM | 0.29 | 17 nM |  |  | 
CC(C)C[C@H](NC(=O)[C@H](CC#Cc1ccccc1F)NCP(=O)(O)O)C(=O)O |  |  | 120 nM |  |  | 
O=C(NCCc1ccc(Br)cc1)[C@H](CC#Cc1ccc(F)cc1F)NCP(=O)(O)O | 860 nM | 20 | 43 nM |  |  | 
O=C(NCCc1ccc(Br)cc1)[C@H](CC#Cc1ccccc1F)NCP(=O)(O)O | 40000 nM | 364 | 110 nM |  |  | 
COc1ccc(CCNC(=O)[C@H](CC#Cc2ccc(F)cc2F)NCP(=O)(O)O)cc1OC |  |  | 160 nM |  | 21% | 
O=C(O)[C@H](CC#Cc1ccccc1F)NC(=O)[C@H](CC#Cc1ccccc1F)NCP(=O)(O)O | 6300 nM | 225 | 28 nM |  |  | 
CC(C)C[C@H](NC(=O)[C@H](CC#Cc1ccc(F)cc1F)NCP(=O)(O)O)C(=O)N[C@@H](C)C(=O)O | 5800 nM | 725 | 8 nM |  |  | 
O=C(O)[C@H](Cc1ccc(-c2ccccc2)cc1)NC(=O)[C@H](CC#Cc1ccccc1F)NCP(=O)(O)O | 250 nM | 19 | 13 nM |  |  | 
CC(C)C[C@H](NC(=O)[C@H](CC#Cc1cccc(F)c1)NCP(=O)(O)O)C(=O)O |  |  | 400 nM |  |  | 
O=C(NCCc1ccccc1)[C@H](CC#Cc1ccc(F)cc1F)NCP(=O)(O)O |  |  | 110 nM |  |  | 
O=C(NCCc1cccc2ccccc12)[C@H](CC#Cc1ccc(F)cc1F)NCP(=O)(O)O | 6200 nM | 182 | 34 nM |  |  | 
CC(C)[C@H](NC(=O)[C@H](CC#Cc1ccccc1F)NCP(=O)(O)O)C(=O)O | 6300 nM | 57 | 110 nM |  |  | 
CC(C)C[C@H](NC(=O)[C@H](CC#Cc1ccccc1Cl)NCP(=O)(O)O)C(=O)O |  |  | 4300 nM |  | 38% | 
CC(C)CCNC(=O)[C@H](CC#Cc1ccc(F)cc1F)NCP(=O)(O)O | 23000 nM | 164 | 140 nM |  |  | 
O=C(NCCCCc1ccccc1)[C@H](CC#Cc1ccccc1F)NCP(=O)(O)O |  |  |  | 0% |  | 
O=P(O)(O)CN[C@@H](CC#Cc1ccccc1F)c1nnn[nH]1 | 14 nM | 0.1 | 150 nM |  |  | 
CC(C)C[C@H](NC(=O)[C@H](CC#Cc1ccc(F)cc1F)NCP(=O)(O)O)C(=O)O | 6700 nM | 131 | 51 nM |  |  | 

Results, then the molecule that gave them:

IC50 (Neprilysin) | Selectivity [1] | IC50 [2] | inhibition [3] | inhibition [4] | inhibition [5] | SMILES
 |  |  | 0% |  |  | COc1ccccc1C#CC[C@H](NCP(=O)(O)O)c1nn[nH]n1
 |  | 150 nM |  |  |  | O=C(NCCCc1ccccc1)[C@H](CC#Cc1ccc(F)cc1F)NCP(=O)(O)O
11000 nM | 46 | 240 nM |  |  |  | O=C(O)[C@H](CC#Cc1ccccc1F)NCP(=O)(O)O
10700 nM | 82 | 130 nM |  |  |  | O=C(NCCc1cccc2ccccc12)[C@H](CC#Cc1ccccc1F)NCP(=O)(O)O
1300 nM | 52 | 25 nM |  |  |  | O=C(O)[C@H](Cc1ccc2ccccc2c1)NC(=O)[C@H](CC#Cc1ccccc1F)NCP(=O)(O)O
55000 nM | 220 | 250 nM |  |  |  | O=C(NCc1ccccc1)[C@H](CC#Cc1ccccc1F)NCP(=O)(O)O
4060 nM | 18 | 230 nM |  |  |  | CSCC[C@H](NC(=O)[C@H](CC#Cc1ccccc1F)NCP(=O)(O)O)C(=O)O
 |  |  | 45% |  |  | Cc1ccc(C#CC[C@H](NCP(=O)(O)O)c2nn[nH]n2)cc1
2070 nM | 148 | 14 nM |  |  |  | O=C(O)[C@H](CC1CCCCC1)NC(=O)[C@H](CC#Cc1ccc(F)cc1F)NCP(=O)(O)O
26000 nM | 153 | 170 nM |  |  |  | O=C(O)[C@H](CC#Cc1ccc(F)cc1F)NCP(=O)(O)O
2500 nM | 89 | 28 nM |  |  |  | O=C(NCCc1ccc(-c2ccccc2)cc1)[C@H](CC#Cc1ccc(F)cc1F)NCP(=O)(O)O
 |  |  | 8% |  |  | O=C(NCCc1ccc(-c2ccccc2)cc1)[C@H](CCCc1ccccc1F)NCP(=O)(O)O
6500 nM | 197 | 33 nM |  |  |  | O=C(NCCc1ccc(-c2ccccc2)cc1)[C@H](CC#Cc1ccccc1F)NCP(=O)(O)O
1200 nM | 21 | 56 nM |  |  |  | O=C(O)[C@H](Cc1ccccc1)NC(=O)[C@H](CC#Cc1ccccc1F)NCP(=O)(O)O
730 nM | 9 | 82 nM |  |  |  | O=C(O)CN1C(=O)[C@@H](NC(=O)[C@H](CC#Cc2ccc(F)cc2F)NCP(=O)(O)O)CCc2ccccc21
10000 nM | 32 | 310 nM |  |  |  | O=C(NCCc1ccccn1)[C@H](CC#Cc1ccc(F)cc1F)NCP(=O)(O)O
7000 nM | 132 | 53 nM |  |  |  | O=C(NCCc1ccc2ccccc2c1)[C@H](CC#Cc1ccc(F)cc1F)NCP(=O)(O)O
10000 nM | 132 | 76 nM |  |  |  | O=C(NCCc1c[nH]c2ccccc12)[C@H](CC#Cc1ccccc1F)NCP(=O)(O)O
19000 nM | 83 | 230 nM |  |  |  | O=C(NCCc1ccccc1)[C@H](CC#Cc1ccccc1F)NCP(=O)(O)O
9700 nM | 87 | 111 nM |  |  |  | O=C(NCCc1c[nH]c2ccccc12)[C@H](CC#Cc1ccc(F)cc1F)NCP(=O)(O)O
 |  |  |  | 12% | 0% | COc1ccccc1C#CC[C@H](NCP(=O)(O)O)C(=O)N[C@@H](CC(C)C)C(=O)O
 |  |  | 3% |  |  | CN(CCc1ccccc1)C(=O)[C@H](CC#Cc1ccccc1F)NCP(=O)(O)O
